# Source: ChEMBL document CHEMBL4373680, “Small antibacterial molecules highly active against drug-resistant Staphylococcus aureus” (Medchemcomm, 2019)
# Assays:
# Staphylococcus aureus [1] = assay: Antibacterial activity against vancomycin-resistant Staphylococcus aureus clinical isolate 4 after 24 hrs by tecan plate reader analysis; type: functional; conditions: clinical isolate 4, 24 h
# How it was run: (§1)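 Colony grown 24 h on NB agar at 37 °C, then 6 h in nutrient broth to mid-log (10⁸ CFU/mL by drop plating), diluted to 10⁵ CFU/mL in Mueller Hinton broth; added 9:1 to two-fold serial compound dilutions in MHB. Incubated 24 h, 37 °C; OD600 read. Triplicate per concentration, experiment run twice; MIC taken from the range of triplicate OD values.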
# Staphylococcus aureus [2] = assay: Antibacterial activity against methicillin-resistant Staphylococcus aureus R3890 clinical isolate after 24 hrs by tecan plate reader analysis; type: functional; conditions: R3890, 24 h; how it was run: as §1
# Staphylococcus aureus [3] = assay: Antibacterial activity against methicillin-resistant Staphylococcus aureus R3545 clinical isolate after 24 hrs by tecan plate reader analysis; type: functional; conditions: R3545, 24 h; how it was run: as §1
# [4] = Ratio of EC50 for dog MDCK cells to MIC for vancomycin-resistant Staphylococcus aureus clinical isolate 2; type: toxicity
# Acinetobacter baumannii = assay: Antibacterial activity against Acinetobacter baumannii MTCC 1425 after 24 hrs by tecan plate reader analysis; type: functional; conditions: MTCC 1425, 24 h
# How it was run: (§2)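 Broth microdilution MIC. Glycerol stocks grown on MacConkey agar 24 h at 37 °C, then a single colony in nutrient broth 6 h to mid-log (~10⁸ CFU/mL). Cells diluted to 10⁵ CFU/mL in Mueller Hinton broth and added to two-fold compound dilutions. Incubated 24 h at 37 °C, OD600 read. Triplicate wells, experiment run twice.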
# Staphylococcus aureus [5] = assay: Bactericidal activity against planktonic phase of methicillin-resistant Staphylococcus aureus ATCC 33591 assessed as log reduction in bacterial colony forming units at 16 ug/ml incubated for 2 hrs followed by plating on agar plate for 24 hrs by time-kill kinetic assay; type: functional
# How it was run: (§3)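 Time-kill: 6 h mid-log culture diluted to 10⁵ CFU/mL in MHB, incubated at 37 °C with compound at […]; 0.9% saline control. Aliquots at 1, 2, 4, 6, 8 and 12 h ten-fold diluted in saline, plated on NB agar 24 h at 37 °C; colonies counted, log scale.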
# [6] = Ratio of EC50 for human A549 cells to MIC for vancomycin-resistant Staphylococcus aureus clinical isolate 2; type: toxicity
# Staphylococcus aureus [7] = assay: Bactericidal activity against planktonic phase of methicillin-resistant Staphylococcus aureus R3545 assessed as log reduction in bacterial colony forming units at 16 ug/ml incubated for 4 hrs followed by plating on agar plate for 24 hrs by time-kill kinetic assay; type: functional; how it was run: as §3
# Klebsiella pneumoniae = assay: Antibacterial activity against Klebsiella pneumoniae ATCC 700603 after 24 hrs by tecan plate reader analysis; type: functional; conditions: Klebsiella pneumoniae, 700603, 24 h; how it was run: as §2
# [8] = Ratio of EC50 for dog MDCK cells to MIC for vancomycin-resistant Staphylococcus aureus clinical isolate 1; type: toxicity
# [9] = Hemolytic activity in human erythrocytes after 1 hr; type: ADME, cell-based, Erythrocyte
# How it was run: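 Heparinized donor blood. Erythrocytes washed three times in PBS and resuspended to 5 vol%, then mixed 3:1 with compound serially diluted in water. Incubated 1 h at 37 °C and centrifuged. Supernatant A540 read; % hemolysis relative to water and 0.1 vol% Triton-X controls.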
# Staphylococcus aureus [10] = assay: Antibacterial activity against vancomycin-resistant Staphylococcus aureus clinical isolate 1 after 24 hrs by tecan plate reader analysis; type: functional; conditions: clinical isolate 1, 24 h; how it was run: as §1
# Staphylococcus aureus [11] = assay: Bactericidal activity against planktonic phase of methicillin-resistant Staphylococcus aureus R3545 assessed as bacterial killing at 32 ug/ml incubated for 1 hr followed by plating on agar plate for 24 hrs by time-kill kinetic assay relative to control; type: functional; how it was run: as §3
# [12] = Selectivity index, ratio of HC50 for human erythrocytes to MIC for methicillin-resistant Staphylococcus aureus ATCC 33591; type: toxicity; conditions: read-out: Selectivity Index
# Staphylococcus aureus [13] = assay: Antibacterial activity against methicillin-resistant Staphylococcus aureus R3889 clinical isolate after 24 hrs by tecan plate reader analysis; type: functional; conditions: R3889, 24 h; how it was run: as §1
# [14] = Ratio of EC50 for human A549 cells to MIC for vancomycin-resistant Staphylococcus aureus clinical isolate 1; type: toxicity
# Staphylococcus aureus [15] = assay: Induction of membrane permeabilization in Staphylococcus aureus R3545 assessed as increase in fluorescence intensity measured upto 28 mins by propidium iodide staining based fluorescence spectroscopic technique; type: functional, organism-based
# How it was run: (§4)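 Mid-log MRSA washed in 5 mM HEPES and resuspended in 1:1 HEPES (5 mM) and glucose (5 mM). Propidium iodide added at 10 µM final. Baseline fluorescence (ex 535/em 617 nm) read 4 min, compound in water added, read to 28 min. Water control; triplicates averaged.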
# A549 = assay: Cytotoxicity against human A549 cells after 24 hrs by alamar blue assay; type: cell-based; conditions: A549, 24 h
# How it was run: (§5)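 About 10⁴ cells/well in DMEM with 10% FBS. Medium replaced with two-fold compound dilutions and incubated 24 h at 37 °C, 5% CO₂. Alamar Blue added for a further 4 h, absorbance 570 nm (600 nm reference). Viability normalized to untreated and 0.1% Triton-X wells. Triplicates; sigmoidal fit gives the 50% viability concentration.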
# Staphylococcus aureus [16] = assay: Induction of membrane depolarization in Staphylococcus aureus ATCC 33591 assessed as increase in fluorescence intensity measured upto 28 mins by DiSC3 staining based fluorescence spectroscopic technique; type: functional, organism-based
# How it was run: (§6)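 Mid-log MRSA washed in 5 mM HEPES pH 7.4 and resuspended in 1:1:1 HEPES (5 mM), glucose (5 mM) and KCl (100 mM). Loaded with DiSC3(5) at 2 µM final, 30 min in the dark. Baseline fluorescence (ex 622/em 670 nm) read 4 min, compound added, monitored to 28 min. Water control; triplicates averaged.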
# MDCK = assay: Cytotoxicity against dog MDCK cells after 24 hrs by alamar blue assay; type: cell-based; conditions: Canis lupus familiaris; how it was run: as §5
# Staphylococcus aureus [17] = assay: Bactericidal activity against planktonic phase of methicillin-resistant Staphylococcus aureus ATCC 33591 assessed as bacterial killing at 32 ug/ml incubated for 1 hr followed by plating on agar plate for 24 hrs by time-kill kinetic assay relative to control; type: functional; how it was run: as §3
# Staphylococcus aureus [18] = assay: Induction of membrane depolarization in Staphylococcus aureus R3545 assessed as increase in fluorescence intensity measured upto 28 mins by DiSC3 staining based fluorescence spectroscopic technique; type: functional, organism-based; how it was run: as §6
# Staphylococcus aureus [19] = assay: Induction of membrane permeabilization in Staphylococcus aureus ATCC 33591 assessed as increase in fluorescence intensity measured upto 28 mins by propidium iodide staining based fluorescence spectroscopic technique; type: functional, organism-based; how it was run: as §4
# Pseudomonas aeruginosa = assay: Antibacterial activity against Pseudomonas aeruginosa MTCC 424 after 24 hrs by tecan plate reader analysis; type: functional; conditions: MTCC 424, 24 h; how it was run: as §2
# Escherichia coli = assay: Antibacterial activity against Escherichia coli MTCC 443 after 24 hrs by tecan plate reader analysis; type: functional; conditions: MTCC 443, 24 h; how it was run: as §2
# Staphylococcus aureus [20] = assay: Antibacterial activity against methicillin-resistant Staphylococcus aureus ATCC 33591 after 24 hrs by tecan plate reader analysis; type: functional; conditions: ATCC 33591, 24 h; how it was run: as §1
compound,measurement,setting,value
CCCCCCCCNC(=O)C[N+](C)(CCO)CCCCCC[N+](C)(CCO)CC(=O)NCCCCCCCC.[Br-].[Br-] (stereo unspecified),MIC,Staphylococcus aureus [1],2 µg/mL
same,MIC,Staphylococcus aureus [2],4 µg/mL
same,MIC,Staphylococcus aureus [3],1 to 2 µg/mL
same,selectivity ratio,[4],22
same,MIC,Acinetobacter baumannii,16 µg/mL
same,Activity,Staphylococcus aureus [5],5.4 log10CFU/ml
same,selectivity ratio,[6],22
same,Activity,Staphylococcus aureus [7],5.6 log10CFU/ml
same,MIC,Klebsiella pneumoniae,32 µg/mL
same,selectivity ratio,[8],22
same,HC50 at 1 h,[9],222 µg/mL
same,MIC,Staphylococcus aureus [10],2 µg/mL
same,Activity,Staphylococcus aureus [11],100%
same,selectivity ratio,[12],222
same,MIC,Staphylococcus aureus [13],1 µg/mL
same,selectivity ratio,[14],22
same,Activity,Staphylococcus aureus [15],Dose-dependent effect
same,EC50,A549,44 µg/mL
same,Activity,Staphylococcus aureus [16],Dose-dependent effect
same,EC50,MDCK,45 µg/mL
same,Activity,Staphylococcus aureus [17],100%
same,Activity,Staphylococcus aureus [18],Dose-dependent effect
same,Activity,Staphylococcus aureus [19],Dose-dependent effect
same,MIC,Pseudomonas aeruginosa,16 µg/mL
same,MIC,Escherichia coli,4 to 8 µg/mL
same,MIC,Staphylococcus aureus [20],1 to 2 µg/mL
